How the values were obtained:
[1] = system: Human immunodeficiency virus 1; assay: Antiviral activity against Human immunodeficiency virus 1 assessed as inhibition of virus-induced cytopathic effects by cell based assay; type: functional, organism-based
Method in brief: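 HIV-1 cytopathic-effect inhibition assay yielding EC50; AZT positive control.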

[2] = system: Human immunodeficiency virus 1; assay: (§1) Antiviral activity against Human immunodeficiency virus 1 NL 4.3 harboring reverse transcriptase K103N mutant pseudotyped with VSV-G envelope co-transfected with luciferase gene infected in 293T cells assessed as inhibition of HIV1 replication administered 15 mins prior to infection measured after 48 hrs post infection by luciferase assay; type: functional, organism-based; conditions: Human immunodeficiency virus 1, NL 4.3, HEK-293T
Method in brief: (§2)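 VSV-G plasmid co-transfected with env-deficient pNL4-3.luc.R-E vector (wild-type, RT-K103N or RT-Y181C) into 293T cells by modified Ca3(PO4)2 method; medium changed 16 h post-transfection; virion supernatant harvested 48 h, 0.45 μm filtered, p24 ELISA-quantified and diluted to 0.2 ng p24/mL. Target 293T cells plated 6 × 10^4/well a day before; compounds in DMSO added 15 min before infection; luciferase in lysates read 48 h post-infection; EFV positive control.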

[3] = system: Human immunodeficiency virus 1; assay: Antiviral activity against wild type Human immunodeficiency virus 1 NL 4.3 pseudotyped with VSV-G envelope co-transfected with luciferase gene infected in human 293T cells assessed as inhibition of HIV1 replication administered 15 mins prior to infection measured after 48 hrs post infection by luciferase assay; type: functional, organism-based; conditions: Human immunodeficiency virus 1, NL 4.3, HEK-293T; method in brief: as §2
[4] = system: Human immunodeficiency virus 1; assay: as §1, with “Y181C” for “K103N”; type: functional, organism-based; conditions: Human immunodeficiency virus 1, NL 4.3, HEK-293T; method in brief: as §2
[5] = Cytotoxicity against human C8166 cells by MTT assay; type: cell-based
Method in brief: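 MTT assay on C8166 cells yielding CC50.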

[6] = Therapeutic index, ratio of CC50 for against human C8166 cells to EC50 for HIV-1; type: cell-based; conditions: read-out: Ratio CC50/EC50

SMILES: C/C=C(\C)C(=O)OCC1=C2C[C@H]3[C@H](O)[C@H]4C[C@H]4[C@]3(C)[C@@H]3C[C@@]4(O)C5=C(/C(=C(/C)C(=O)OC)C(=O)[C@H](O)[C@@]5(C)[C@@H]5C[C@@H]54)[C@]23OC1=O [SHIZUKAOL C]
- EC50 [1]: 16 nM
- EC50 [2]: 1360 nM
- EC50 [3]: 980 nM
- EC50 [4]: 1000 nM
- CC50 [5]: 89 nM
- selectivity ratio [6]: 5.56

SMILES: O=C1Nc2ccc(Cl)cc2[C@@](C#CC2CC2)(C(F)(F)F)O1 [EFAVIRENZ]
- EC50 [2]: 24 nM
- EC50 [4]: 2 nM

SMILES: COC(=O)/C(C)=C1\C(=O)[C@H](O)[C@]2(C)C3=C(C[C@@H]4[C@]5(OC(=O)C6=C5C[C@H]5[C@](O)(COC(=O)/C(C)=C/COC(=O)CCC(=O)OC6)[C@H]6C[C@H]6[C@]45C)[C@H]31)[C@H]1C[C@H]12 [SHIZUKAOL B]
- EC50 [1]: 1.4 nM
- EC50 [2]: 470 nM
- EC50 [3]: 220 nM
- EC50 [4]: 500 nM
- CC50 [5]: 20 nM
- selectivity ratio [6]: 14.4

SMILES: Cc1cn([C@H]2C[C@H](N=[N+]=[N-])[C@@H](CO)O2)c(=O)[nH]c1=O [ZIDOVUDINE]
- selectivity ratio [6]: 1.02e+06

SMILES: COC(=O)/C(C)=C1\C(=O)[C@H](O)[C@]2(C)C3=C(C[C@@H]4[C@]5(OC(=O)C6=C5C[C@H]5[C@](O)(COC(=O)/C=C(\C)COC(=O)CCC(=O)OC6)[C@H]6C[C@H]6[C@]45C)[C@H]31)[C@H]1C[C@H]12 [SHIZUKAOL F]
- EC50 [1]: 4.3 nM
- EC50 [2]: 3390 nM
- EC50 [3]: 110 nM
- EC50 [4]: 4050 nM
- CC50 [5]: 47 nM
- selectivity ratio [6]: 10.9

SMILES: COC(=O)/C(C)=C1\C(=O)[C@H](O)[C@]2(C)C3=C(C[C@@H]4[C@]5(OC(=O)C6=C5C[C@H]5[C@](O)(COC(=O)/C=C(\C)COC(=O)[C@@H](O)CC(=O)OC6)[C@H]6C[C@H]6[C@]45C)[C@H]31)[C@H]1C[C@H]12 [SHIZUKAOL H]
- EC50 [1]: 3.3 nM
- EC50 [2]: 2350 nM
- EC50 [3]: 830 nM
- EC50 [4]: 860 nM
- CC50 [5]: 22 nM
- selectivity ratio [6]: 6.67

Reference: ChEMBL document CHEMBL1811839, “Lindenane disesquiterpenoids with anti-HIV-1 activity from Chloranthus japonicus” (J Nat Prod, 2011)
